From ChEMBL document CHEMBL1136741, “Role of the glycopeptide framework in the antibacterial activity of hydrophobic derivatives of glycopeptide antibiotics” (2003)
Converted amounts (≈) assume the structure as drawn.

Tests used:
Enterococcus faecium [1] = assay: Antibacterial activity against glycopeptide resistant Enterococcus faecium 569 strain; format: functional
How it was run: (§1)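 MIC by broth microdilution in Mueller Hinton broth following NCCLS procedures. Compounds were dissolved in 10% DMSO in water, then diluted in broth. Final DMSO was 1.28% at 128 µg/mL antibiotic down to 0.0013% at 0.13 µg/mL. Repeat determinations were usually identical and always within 2-fold.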

Staphylococcus aureus [2] = assay: Antibacterial activity against glycopeptide intermediate resistant Staphylococcus aureus 3797 strain; format: functional; how it was run: as §1
Enterococcus faecium [3] = assay: Antibacterial activity against glycopeptide susceptible Enterococcus faecium 568 strain; format: functional
How it was run: (§2)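 MIC by broth microdilution in Mueller Hinton broth following NCCLS procedures. Compounds dissolved in 10% DMSO in water, then diluted in broth; test range 128 to 0.13 µg/mL, final DMSO 1.28% to 0.0013% accordingly. Repeat determinations usually identical and always within 2-fold. Strain 533 is a clinical isolate; strain 602 is a clinical S. haemoliticus isolate.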

[4] = tested on: Staphylococcus epidermidis; assay: Antibacterial activity against Staphylococcus epidermis 533 strain; format: functional
Enterococcus faecalis [5] = assay: Antibacterial activity against glycopeptide resistant Enterococcus faecalis 560 strain; format: functional; how it was run: as §1
Staphylococcus aureus [6] = assay: Antibacterial activity against glycopeptide intermediate resistant Staphylococcus aureus 3798 strain; format: functional; how it was run: as §1
Enterococcus faecalis [7] = assay: Antibacterial activity against glycopeptide susceptible Enterococcus faecalis 559 strain; format: functional; how it was run: as §2
[8] = tested on: Staphylococcus haemolyticus; assay: Antibacterial activity against Staphylococcus haemolyticus 602 strain

Structure (SMILES) | MIC (Enterococcus faecium [1]) [µg/mL] | MIC (Staphylococcus aureus [2]) [µg/mL] | MIC (Enterococcus faecium [3]) [µg/mL] | MIC [4] [µg/mL] | MIC (Enterococcus faecalis [5]) [µg/mL] | MIC (Staphylococcus aureus [6]) [µg/mL] | MIC (Enterococcus faecalis [7]) [µg/mL] | MIC [8] [µg/mL]
CCCCCCCCCCNC(=O)[C@H]1NC(=O)[C@H]2NC(=O)[C@H](NC(=O)[C@@H]3NC(=O)[C@H](CC(N)=O)NC(=O)[C@H](NC(=O)[C@@H](CC(C)C)NC)[C@H](O)c4ccc(c(Cl)c4)Oc4cc3cc(c4O[C@@H]3O[C@H](CO)[C@@H](O)[C@H](O)[C@H]3O[C@H]3C[C@](C)(N)C(O)[C@H](C)O3)Oc3ccc(cc3Cl)[C@H]2O)c2ccc(O)c(c2)-c2c(O)cc(O)cc21 (some centres not stated) | 8 (≈ 5.04 µM) | 1 (≈ 0.63 µM) | 0.5 (≈ 0.315 µM) | 0.5 (≈ 0.315 µM) | 8 (≈ 5.04 µM) | 1 (≈ 0.63 µM) | 0.5 (≈ 0.315 µM) | 1 (≈ 0.63 µM)
CCCCCCCCCCNC(=O)[C@H]1NC(=O)[C@H]2NC(=O)[C@H](NC(=O)[C@@H]3NC(=O)[C@H]4NC(=O)[C@@H](Cc5ccc(c(Cl)c5)Oc5cc3cc(c5O)Oc3ccc(cc3Cl)[C@H]2O)NC(=O)[C@H](N)c2ccc(O)c(c2)Oc2cc(O)cc4c2)c2ccc(O)c(c2)-c2c(O)cc(O)cc21 | 4 (≈ 2.99 µM) | 1 (≈ 0.747 µM) | 0.25 (≈ 0.187 µM) | 0.13 (≈ 0.0971 µM) | 4 (≈ 2.99 µM) | 1 (≈ 0.747 µM) | 0.5 (≈ 0.374 µM) | 0.5 (≈ 0.374 µM)
CC(=O)N[C@@H]1[C@H](O[C@@H]2c3ccc(c(Cl)c3)Oc3cc(cc(Oc4ccc(C[C@@H](N)CO)cc4Cl)c3O)[C@@H](N)C(=O)N[C@H]3C(=O)N[C@@H]2C(=O)N[C@H](C(=O)O)c2cc(O)cc(O[C@H]4O[C@H](CO)[C@@H](O)[C@@H](O)[C@@H]4O)c2-c2cc3ccc2O)O[C@@H](CO)[C@@H](O)[C@@H]1O | > 128 | > 64 | 32 (≈ 25.5 µM) | 64 (≈ 51 µM) | > 128 | > 64 | 64 (≈ 51 µM) | 64 (≈ 51 µM)
N[C@H]1C(=O)N[C@@H]2Cc3ccc(c(Cl)c3)Oc3cc4cc(c3O)Oc3ccc(cc3Cl)[C@@H](O)[C@@H]3NC(=O)[C@H](NC(=O)[C@@H]4NC(=O)[C@@H](NC2=O)c2cc(O)cc(c2)Oc2cc1ccc2O)c1ccc(O)c(c1)-c1c(O)cc(O)cc1[C@@H](C(=O)NCc1ccc(-c2ccc(Cl)cc2)cc1)NC3=O | 4 (≈ 2.86 µM) | 1 (≈ 0.715 µM) | 0.25 (≈ 0.179 µM) | 0.13 (≈ 0.0929 µM) | 8 (≈ 5.72 µM) | 1 (≈ 0.715 µM) | 0.25 (≈ 0.179 µM) | 0.13 (≈ 0.0929 µM)
NC(=O)C[C@@H]1NC(=O)[C@H](N)[C@H](O)c2ccc(c(Cl)c2)Oc2cc3cc(c2O)Oc2ccc(cc2)[C@@H](O)[C@@H]2NC(=O)[C@H](NC(=O)[C@@H]3NC1=O)c1ccc(O)c(c1)-c1c(O)cc(O)cc1[C@@H](C(=O)O)NC2=O | – | > 128 | > 128 | > 128 | – | > 128 | > 128 | > 128
C[C@@H]1O[C@@H](O[C@H]2[C@H](Oc3c4cc5cc3Oc3ccc(cc3Cl)[C@@H](O)[C@@H](N)C(=O)N[C@@H](CC(N)=O)C(=O)N[C@H]5C(=O)N[C@H]3C(=O)N[C@H](C(=O)N[C@H](C(=O)NCc5ccc(-c6ccc(Cl)cc6)cc5)c5cc(O)cc(O)c5-c5cc3ccc5O)[C@H](O[C@H]3C[C@](C)(N)[C@@H](O)[C@H](C)O3)c3ccc(cc3)O4)O[C@H](CO)[C@@H](O)[C@@H]2O)C[C@](C)(N)[C@H]1O | 2 (≈ 1.23 µM) | 8 (≈ 4.91 µM) | 4 (≈ 2.45 µM) | 4 (≈ 2.45 µM) | 4 (≈ 2.45 µM) | 8 (≈ 4.91 µM) | 4 (≈ 2.45 µM) | 4 (≈ 2.45 µM)
CCCCCCCCCCNC(=O)[C@H]1NC(=O)[C@H]2NC(=O)[C@H](NC(=O)[C@H](N)c3cc(Oc4ccc(C[C@@H](N)CO)cc4Cl)c(O)c(c3)Oc3ccc(cc3Cl)[C@H]2O[C@@H]2O[C@@H](CO)[C@@H](O)[C@H](O)[C@@H]2NC(C)=O)c2ccc(O)c(c2)-c2c(O[C@H]3O[C@H](CO)[C@@H](O)[C@@H](O)[C@@H]3O)cc(O)cc21 | 16 (≈ 11.5 µM) | 32 (≈ 22.9 µM) | 16 (≈ 11.5 µM) | 16 (≈ 11.5 µM) | 64 (≈ 45.9 µM) | 16 (≈ 11.5 µM) | 16 (≈ 11.5 µM) | 32 (≈ 22.9 µM)
CCCCCCCCCCNC(=O)[C@H]1NC(=O)[C@H]2NC(=O)[C@H](NC(=O)[C@@H]3NC(=O)[C@H](CC(N)=O)NC(=O)[C@H](NC(=O)[C@@H](CC(C)C)NC)[C@H](O)c4ccc(c(Cl)c4)Oc4cc3cc(c4O)Oc3ccc(cc3)[C@H]2O)c2ccc(O)c(c2)-c2c(O)cc(O)cc21 | 4 (≈ 3.2 µM) | 4 (≈ 3.2 µM) | 4 (≈ 3.2 µM) | 4 (≈ 3.2 µM) | 4 (≈ 3.2 µM) | 4 (≈ 3.2 µM) | 4 (≈ 3.2 µM) | 4 (≈ 3.2 µM)
